# Screening data: PubChem BioAssay, The Scripps Research Institute Molecular Screening Center
# ADAM10 inh: inhibits human ADAM10; O14672; recombinant ADAM10, EDANS/DABCYL FRET peptide cleavage, 3 h; inhibition, % at 7 µM; 370,000 compounds, 0.62% hits; AID 720582;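 active means inhibition above a per-campaign cutoff equal to the mean of compounds falling between control-based bounds plus 3 SD, cut at about 20% in these data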;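 further: 0% = DMSO wells while the 100% control is not disclosed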
# Tb MetRS inh: blocks T. brucei methionyl-tRNA synthetase activity | 360,000 compounds, 0.4% hits | inhibition, % at 11.9 µM | purified T. brucei MetRS, ATP depletion, Kinase-Glo luminescence;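 active means inhibition above a per-plate cutoff of the control wells' mean inhibition plus 3 SD, cut at about 5.5% in these data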;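 further: 0% = DMSO wells median and 100% = median of wells with control inhibitor compound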
#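 Material: T. brucei methionyl-tRNA synthetase, purified; reagent: substrates ATP, L-methionine and bulk Escherichia coli tRNA; dosing: 11.9 µM single point; timing: 15 min plus 2 h at 25 °C; detection: luminescence of leftover ATP; evaluation: % inhibition; control set: DMSO-only wells as low control; replicates: singlicate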
# PLC-gamma1 inh: PLC-gamma1 (human) inhibition, primary screen; P19174; purified PLC-gamma1, fluorogenic substrate, fluorescence; inhibition, % at 12.2 µM; 370,000 compounds, 0.84% hits; AID 720700; in the data active means inhibition above about 9.5%
# ADAM17 inh: inhibitors of human ADAM17 | recombinant ADAM17, EDANS/DABCYL FRET peptide cleavage | inhibition, % at 6.95 µM | 370,000 compounds, 0.83% hits;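 active means inhibition above the mean of compounds lying between control limits plus 3 SD, set per campaign, cut at about 8.5% in these data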;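 further: 0% = DMSO-only wells as the low control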
# Target sequence (P78536 215-824 limits assumed): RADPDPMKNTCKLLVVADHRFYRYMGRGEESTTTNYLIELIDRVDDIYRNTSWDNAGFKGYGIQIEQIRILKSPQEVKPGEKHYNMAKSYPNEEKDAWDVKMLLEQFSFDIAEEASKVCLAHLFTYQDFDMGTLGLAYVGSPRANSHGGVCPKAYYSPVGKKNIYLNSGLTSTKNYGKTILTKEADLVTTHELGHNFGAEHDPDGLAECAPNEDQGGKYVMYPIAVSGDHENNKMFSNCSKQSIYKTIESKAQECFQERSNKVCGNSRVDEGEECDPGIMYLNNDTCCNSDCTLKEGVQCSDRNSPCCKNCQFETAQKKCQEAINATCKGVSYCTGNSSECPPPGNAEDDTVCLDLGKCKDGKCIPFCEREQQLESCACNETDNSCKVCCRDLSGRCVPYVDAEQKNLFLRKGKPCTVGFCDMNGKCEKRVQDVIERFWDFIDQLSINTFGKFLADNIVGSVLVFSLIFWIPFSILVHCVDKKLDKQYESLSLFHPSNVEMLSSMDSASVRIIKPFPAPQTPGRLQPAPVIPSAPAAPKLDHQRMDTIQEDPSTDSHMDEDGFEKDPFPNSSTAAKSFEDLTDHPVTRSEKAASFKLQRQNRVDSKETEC
# PLC-beta3 inh: inhibitors of human phospholipase C beta3 | inhibition, % at 12.2 µM | 370,000 compounds, 0.18% hits | Q01970 | Purified PLC-beta3, fluorogenic substrate, fluorescence; in the data active means inhibition above about 11%;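 further: 0% = median of compound wells on plate and 100% = full blocker control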
# ADAM10 confirm: confirmation of inhibitors of human ADAM10; shares compounds with ADAM10 inh; ADAM10 QFRET peptide cleavage, EDANS fluorescence; inhibition, % at 6.95 µM; 2,100 compounds, 1% hits; AID 743208;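 active means inhibition above about 20% chosen separately for each screening run, limit read from the data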;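 further: 0% = DMSO wells and 100% = marimastat wells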
# ADAM17 counter: inhibits human ADAM17 in ADAM10 exosite counter-screen. shares compounds with ADAM10 inh. ADAM17 QFRET peptide cleavage, EDANS fluorescence. inhibition, % at 6.95 µM. 2,100 compounds, 0.5% hits;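 active means mean triplicate inhibition above the solvent-only control wells' mean plus 3 SD, cut at about 12% in these data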;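 further: 0% = DMSO wells and 100% = marimastat wells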
# ADAM10 counter: ADAM10 inhibition, counter-screen for ADAM17 exosite hits; shares compounds with ADAM17 inh; recombinant ADAM10, EDANS/DABCYL FRET peptide cleavage, 3 h; inhibition, % at 6.95 µM; 2,900 compounds, 47% hits; AID 743256;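 active means mean inhibition over the triplicate runs exceeds the activity threshold set in the earlier primary screen, cut at about 20% in these data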;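 further: 0% = DMSO wells and 100% = marimastat wells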
# ADAM17 confirm: human ADAM17 inhibition, confirmation. shares compounds with ADAM17 inh. inhibition, % at 6.95 µM. recombinant ADAM17, EDANS/DABCYL QFRET peptide cleavage. 2,900 compounds, 65% hits;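 active means mean inhibition across replicates above the hit cutoff set in the primary screen, cut at about 8.5% in these data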;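 further: 0% = DMSO wells and 100% = marimastat wells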
# * marks the source's active call; other numbers are inactive results; . = no result shown. This is a sample that favours compounds with a hit; in the whole collection about 2.3% have one here.
SMILES,ADAM10 inh,Tb MetRS inh,PLC-gamma1 inh,ADAM17 inh,PLC-beta3 inh,ADAM10 confirm,ADAM17 counter,ADAM10 counter,ADAM17 confirm
COc1ccc(CCN2CC(C(=O)NCCc3ccccc3)CC2=O)cc1OC (configuration not stated),-2.5,-0.4,-1.1,-2.7,-3.7,.,.,.,.
CC(=O)N1c2ccc(S(=O)(=O)NCCC(=O)Nc3ccc(F)cc3)cc2CC1C (configuration not stated),3.2,0.3,4.3,0.6,-3.2,.,.,.,.
Cc1ccc(S(=O)(=O)CCC(=O)OC2CC(C)OC2=O)cc1 (configuration not stated),-10.1,-0.2,3.0,-9.6,0.7,.,.,.,.
COC(C(=O)NNS(=O)(=O)c1ccccc1[N+](=O)[O-])c1ccccc1 (configuration not stated),1.8,-0.2,0.6,-6.3,-3.8,.,.,.,.
COc1ccc(CNc2nc(-c3ccccc3)nc3ccccc23)cc1OC,21.9*,-0.1,-2.1,12.7*,-10.1,6.7,2.8,23.5*,16.6*
CC(C)(C)c1ccc(S(=O)(=O)N2CCCC(C(=O)N3CCN(Cc4ccccc4)CC3)C2)cc1 (configuration not stated),18.6,.,2.0,3.0,3.4,.,.,.,.
Cc1nn(Cc2ccccc2Cl)c2sc(C(=O)NCc3ccc4c(c3)OCO4)cc12,23.4*,-0.6,2.2,11.7*,0.7,5.8,2.6,12.5,12.0*
COc1ccc(C(C)=O)cc1CC1(C)C(=O)Nc2ccc(-c3cccc(C(F)(F)F)c3)cc21 (configuration not stated),27.0*,-0.1,2.3,9.8*,-2.5,8.7,2.5,24.1*,14.2*
CN1CCN(c2ccc([N+](=O)[O-])c(-n3nc(-c4ccccc4)c4ccccc4c3=O)c2)CC1,20.5*,-0.1,9.6*,12.5*,9.1,1.1,-0.1,14.8,9.7*
Cc1ccc(NC(=S)NNC(=O)CSc2nnc(SCc3cccc4ccccc34)s2)cc1,21.0*,.,-1.7,9.3*,-5.2,4.5,1.1,26.0*,11.5*
CN(C(=O)c1cccc(NC(=O)Cc2ccc(NC(=O)C3CCN(S(=O)(=O)c4cccc([N+](=O)[O-])c4)CC3)cc2)c1)C1CCC1,19.9*,0.2,3.9,12.4*,4.3,-0.4,0.1,23.9*,8.9*
CCOc1cc(S(=O)(=O)Nc2cc(C)cc(C)c2)ccc1Cl,36.4*,-1.1,8.3,19.8*,3.8,2.9,0.8,26.7*,14.7*
Cc1cccc(NC(=O)c2ccc(NS(=O)(=O)c3cccc4cccnc34)cc2)c1,24.1*,-0.2,8.9,12.8*,-4.7,4.1,1.4,23.8*,14.7*
Cc1ccc(Nc2nc(N/N=C/c3c[nH]c4ccccc34)nc(N3CCOCC3)n2)cc1,21.8*,-0.1,3.9,10.3*,3.1,8.2,3.2,27.1*,16.5*
Cc1ccc(O)c(-c2cc(-c3ccccc3C)[nH]n2)c1,24.4*,-2.4,0.8,9.8*,2.2,8.5,2.9,26.6*,12.4*
Cc1ccc([C@@H]2C[C@H]3[C@@H](CN2S(=O)(=O)c2ccc(C)cc2)C(=O)C[C@@H](c2ccc(Cl)cc2)N3S(=O)(=O)c2ccccc2C)cc1,-7.3,0.1,0.0,-0.3,0.4,.,.,.,.
CC(C)c1cccc(C(C)C)c1NC(=O)c1ccc(-c2cc(Cl)ccc2Cl)o1,-7.9,-0.2,-0.7,-6.0,1.6,.,.,.,.
CCOC(=O)C1=CCC(c2ccccc2)N(S(=O)(=O)c2ccccc2)C1 (configuration not stated),21.8*,-0.5,0.0,15.1*,-11.0,2.9,0.5,13.0,6.4
COc1ccc(-n2c(=S)[nH]c3cc(C(=O)NCc4ccccc4)ccc3c2=O)c(OC)c1,24.4*,-0.6,4.1,9.0*,4.1,0.6,0.6,12.3,10.3*
CC1(C(=O)OCC(=O)Nc2nc(-c3ccc(F)c(F)c3)cs2)CC1(Cl)Cl (configuration not stated),20.7*,-0.1,2.1,9.3*,-4.8,8.3,2.4,24.4*,15.6*
COc1ccccc1NS(=O)(=O)c1cc(NC(=O)c2cc(F)c(F)c(F)c2F)ccc1N1CCOCC1,22.0*,-0.3,-5.9,8.8*,-6.0,10.7,3.1,43.2*,27.6*
CC(C)C1C(=O)N(Cc2cn(CCC3OCCO3)nn2)CCS(=O)(=O)N1Cc1ccc(-c2ccc(F)cc2Cl)cc1 (configuration not stated),24.0*,0.1,4.0,10.0*,2.0,5.9,2.5,33.3*,17.5*
NC(=O)[C@H]1CC2(CC(c3cccc(NC(=O)COc4ccc(Cl)cc4)c3)=NO2)CN1C(=O)c1ccc(Cl)cc1 (some centres not stated),36.1*,-0.5,9.5,14.4*,2.2,3.8,1.3,37.2*,21.7*
O=C(c1ccccc1)c1ccc(-n2ccnc2)c([N+](=O)[O-])c1,-5.7,4.1,-1.1,0.0,-2.2,.,.,.,.
COc1ccc(-c2ccc(C(=O)Nc3cccc(C(C)=O)c3)c3occc23)c(C)c1,14.8,-0.4,4.3,8.3,-8.2,.,.,.,.
SMILES,ADAM10 inh,Tb MetRS inh,PLC-gamma1 inh,ADAM17 inh,PLC-beta3 inh,ADAM10 confirm,ADAM17 counter,ADAM10 counter,ADAM17 confirm
COc1ccccc1N(CC(O)CN1CCCCC1)S(=O)(=O)c1ccc(C)cc1 (configuration not stated),8.4,-1.4,6.4,0.3,-0.6,.,.,.,.
CCc1nc(NCC2CC2)c2nnn(Cc3ccccc3)c2n1,-18.9,-0.3,-2.2,-1.3,-5.5,.,.,.,.
O=C1OCCN1C(=O)[C@H]1[C@H](c2ccc([N+](=O)[O-])cc2)C(c2ccc(F)cc2)=NN1c1ccc(Br)cc1,22.1*,-2.3,-0.8,9.2*,-2.9,13.7,4.5,20.3*,12.8*
CC(C)(C)c1ccc(-c2cc(-c3ccccc3O)[nH]n2)cc1,33.9*,2.1,4.3,16.5*,-0.6,11.0,3.6,22.0*,10.6*
COC(=O)[C@]12C[C@H](CC(=O)NCCC(C)C)C(=O)N(Cc3cccc4ccccc34)C1=C[C@H](C(C)C)O[C@@H]2C1CC1,19.9*,.,-0.3,8.6*,5.7,11.7,3.7,34.2*,21.5*
OC(c1ccc(F)c(F)c1)c1nc(-c2cccc(C(F)(F)F)c2)cs1 (configuration not stated),25.8*,0.1,-3.1,9.4*,-2.8,4.3,1.9,18.2,13.7*
CCN1CCCC1Cn1cnc2c([nH]c3ccc(C)cc32)c1=O (configuration not stated),-393.3,0.7,-56.6,-114.6,-75.2,.,.,.,.
C#CCN(Cc1ccco1)C(=O)c1nnc2c3cc(OC)ccc3n(S(=O)(=O)c3ccc(OC)cc3)c2n1,-25.3,.,-82.7,-10.6,-113.1,.,.,.,.
O=C(c1ccc(OC2CCN(Cc3ccccn3)CC2)cc1)N1CCCCO1,9.5,-0.2,2.4,5.5,8.9,.,.,.,.
